The source made the active and inactive calls. The rule behind the calls is not given here.
Key:
[1] = Metal chelating activity assessed as compound-Fe2+ complex formation at 40 uM in presence of FeSO4 after 30 mins by UV-visible spectrophotometric analysis
Procedure, shortened: (§1)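 UV–vis spectra (200–500 nm) of compound at 40 µM final, alone or with CuCl2, FeSO4, FeCl3 or ZnCl2 (20 µM final), after 30 min in 20 mM HEPES, 150 mM NaCl, pH 7.4, at room temperature.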

in vitro = settings: PAMPA
Cortical neurone [2] = assay: Cytotoxicity against E17 Sprague-Dawley rat primary cortical neurons at 100 uM after 24 hrs by MTT assay; type: cell-based
Procedure, shortened: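 Primary cortical neurons from E17 SD rat embryos, trypsin-dissociated and cultured 9 days in neurobasal/B27 on poly-L-lysine (3×10^4 cells/well). Treated at 10, 30 and 100 µM for 24 h, with donepezil as reference. MTT (5 mg/mL, 10 µL) for 4 h at 37 °C, absorbance 490 nm, viability as % of vehicle-treated cells; mean ± SEM.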

Rattus norvegicus = species: Rattus norvegicus; assay: Selectivity index, ratio of IC50 for BuChE in rat serum to IC50 for AChE in rat cortex homogenate; type: tissue-based
[3] = Inhibition of Cu2+-induced amyloid beta (1 to 42 residues) (unknown origin) aggregation assessed as reduction in amyloid beta fibril load at 50 uM after 24 hrs by phosphotungstic acid staining-based transmission electron microscopic method
Procedure, shortened: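 Aβ1-42 (25 µM) ± CuCl2 (25 µM) ± compound (50 µM) in HEPES/NaCl pH 6.6, incubated 24 h at 37 °C. Aliquots placed on carbon-coated copper grids for 30 min, stained 20 s with 2% phosphotungstic acid, imaged by TEM. Clioquinol as comparator.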

[4] = Metal chelating activity assessed as compound-Cu2+ complex formation at 40 uM in presence of CuCl2 after 30 mins by UV-visible spectrophotometric analysis; procedure, shortened: as §1
[5] = target: T1, Amine oxidase [flavin-containing] B (Homo sapiens, UniProt P27338)
T1 sequence (P27338 whole entry): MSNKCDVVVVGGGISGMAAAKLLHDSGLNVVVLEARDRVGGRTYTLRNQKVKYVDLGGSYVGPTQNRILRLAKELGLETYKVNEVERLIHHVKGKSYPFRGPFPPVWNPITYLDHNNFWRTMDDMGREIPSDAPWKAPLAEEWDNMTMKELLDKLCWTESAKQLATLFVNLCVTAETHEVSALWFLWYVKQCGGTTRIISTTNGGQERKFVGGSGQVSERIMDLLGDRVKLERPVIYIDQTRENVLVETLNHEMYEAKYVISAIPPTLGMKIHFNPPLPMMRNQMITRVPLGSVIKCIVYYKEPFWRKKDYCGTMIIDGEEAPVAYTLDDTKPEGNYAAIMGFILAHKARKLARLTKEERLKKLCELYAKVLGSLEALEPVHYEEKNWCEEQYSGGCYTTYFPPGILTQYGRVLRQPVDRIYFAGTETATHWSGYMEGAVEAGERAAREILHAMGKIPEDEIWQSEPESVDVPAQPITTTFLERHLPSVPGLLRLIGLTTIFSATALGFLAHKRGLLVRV

Butyrylcholinesterase = Butyrylcholinesterase (Rattus norvegicus, UniProt Q9JKC1); assay: Inhibition of BuChE in rat serum using butyrylthiocholine iodide as substrate after 20 mins by Ellman's method
Cortical neurone [6] = assay: Cytotoxicity against E17 Sprague-Dawley rat primary cortical neurons at 10 to 30 uM after 24 hrs by MTT assay; type: cell-based
Mus musculus = assay: Reversal of scopolamine-induced dementia in ICR mouse assessed as decrease in frequent error incidences at 30 mg/kg, po administered 40 mins prior to scopolamine-challenge by water maze test; type: functional, organism-based
Procedure, shortened: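 Test compound as HCl salt, 30 mg/kg intragastric, given 40 min before scopolamine (4.5 mg/kg i.p.), which was given 20 min before the water maze. Escape latency and errors (entries into no-exit paths) recorded; mean ± SEM.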

[7] = target: T2, Amine oxidase [flavin-containing] A (Homo sapiens, UniProt P21397); assay: Inhibition of recombinant human MAOA at 50 uM using p-tyramine as substrate preincubated for 15 mins followed by substrate addition measured after 15 mins by Amplex red reagent based fluorescence assay; settings: 0.25 h
T2 sequence (P21397 whole entry): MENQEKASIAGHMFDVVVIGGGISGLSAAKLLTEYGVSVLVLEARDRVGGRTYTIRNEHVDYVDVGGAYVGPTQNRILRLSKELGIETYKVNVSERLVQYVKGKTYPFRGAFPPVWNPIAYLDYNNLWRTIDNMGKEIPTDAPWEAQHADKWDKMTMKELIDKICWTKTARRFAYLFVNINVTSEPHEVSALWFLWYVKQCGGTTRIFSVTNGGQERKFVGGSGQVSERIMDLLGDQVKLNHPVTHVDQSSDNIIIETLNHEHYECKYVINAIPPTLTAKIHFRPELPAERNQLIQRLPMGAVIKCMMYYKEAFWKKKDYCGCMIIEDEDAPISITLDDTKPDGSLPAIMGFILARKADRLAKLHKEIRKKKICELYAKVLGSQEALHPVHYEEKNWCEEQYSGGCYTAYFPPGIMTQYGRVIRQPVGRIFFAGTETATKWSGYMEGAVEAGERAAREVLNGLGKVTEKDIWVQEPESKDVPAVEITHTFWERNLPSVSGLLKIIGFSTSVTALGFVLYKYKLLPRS
Procedure, shortened: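 Recombinant human MAO-A (12.5 µg/mL) or MAO-B (75 µg/mL) preincubated 15 min at 37 °C with compound (diluted from 10 mM DMSO stock in 50 mM KH2PO4, pH 7.4). Amplex Red working solution added: 2 mM p-tyramine (MAO-A) or benzylamine (MAO-B), 2 U/mL HRP. After 15 min at 37 °C, fluorescence read (ex 545/em 590), background from enzyme-free wells subtracted.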

[8] = Inhibition of Cu2+-mediated amyloid beta (1 to 42) (unknown origin) aggregation at 50 uM after 24 hrs by dot blot assay
[9] = Metal chelating activity assessed as compound-Fe3+ complex formation at 40 uM in presence of FeCl3 after 30 mins by UV-visible spectrophotometric analysis; procedure, shortened: as §1
[10] = target: T2, Amine oxidase [flavin-containing] A; assay: Inhibition of recombinant human MAOA using p-tyramine as substrate preincubated for 15 mins followed by substrate addition measured after 15 mins by Amplex red reagent based fluorescence assay

Chain of Butyrylcholinesterase (Q9JKC1 whole entry): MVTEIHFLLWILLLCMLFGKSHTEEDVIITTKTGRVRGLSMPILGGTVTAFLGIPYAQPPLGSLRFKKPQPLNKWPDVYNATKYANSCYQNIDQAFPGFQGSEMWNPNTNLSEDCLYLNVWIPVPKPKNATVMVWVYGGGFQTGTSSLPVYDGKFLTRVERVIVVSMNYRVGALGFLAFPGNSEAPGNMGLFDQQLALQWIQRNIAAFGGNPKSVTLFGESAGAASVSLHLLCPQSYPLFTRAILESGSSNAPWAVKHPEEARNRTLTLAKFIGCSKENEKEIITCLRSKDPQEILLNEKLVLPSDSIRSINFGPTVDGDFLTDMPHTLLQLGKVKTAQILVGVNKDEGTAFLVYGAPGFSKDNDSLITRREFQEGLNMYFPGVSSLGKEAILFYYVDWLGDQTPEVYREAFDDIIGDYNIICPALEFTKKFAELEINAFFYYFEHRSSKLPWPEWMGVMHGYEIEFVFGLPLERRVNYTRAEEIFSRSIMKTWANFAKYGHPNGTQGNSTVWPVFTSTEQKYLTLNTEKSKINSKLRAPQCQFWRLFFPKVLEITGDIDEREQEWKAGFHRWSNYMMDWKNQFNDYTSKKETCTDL

C#CCN(C)Cc1cn(-c2cc(NC(=S)NCC)ncn2)cn1
Activity [1]: inactive | Papp at 12 h, 100 ug/ml (in vitro): 3.16 ×10⁻⁶ cm/s | Activity (Cortical neurone [2]): Toxic | Ratio IC50 (Rattus norvegicus): > 123 | inhibition [3]: Active | Activity [4]: Active | IC50 [5]: 1430 nM | IC50 (Butyrylcholinesterase): > 40 µM | Activity (Cortical neurone [6]): Non-Toxic | Activity (Mus musculus): Active | inhibition at 50 µM [7]: 20.2% | inhibition [8]: Active | Activity [9]: inactive | IC50 [10]: > 50 µM

From ChEMBL document CHEMBL4138195, “Discovery of novel propargylamine-modified 4-aminoalkyl imidazole substituted pyrimidinylthiourea derivatives as multifunctional agents for the treatment of Alzheimer's disease” (Eur J Med Chem, 2018)
